Measured values from different studies.
Target: Serine/threonine-protein kinase 26 (STK26, Homo sapiens, UniProt Q9P289)

| Compound | effect on | action | method | cell line | tested at | quantity | result |
| --- | --- | --- | --- | --- | --- | --- | --- |
| COc1ncccc1-c1cnn2ccc(N3CCN(C(=O)OC(C)C)CC3)nc12 | binding |  | competition with immobilised ligand |  | 1 µM | remaining binding | 92% |
| Cn1cc(-c2cc(F)cc(N3CCn4c(cc5c4CCCC5)C3=O)c2CO)cc(Nc2ccc(N3CCN(C4COC4)CC3)cn2)c1=O | enzyme activity | inhibitor |  |  | 0.1 µM | inhibition | 14% |
| Cc1nn(C)cc1-c1nc2c(N3CCN(Cc4ccc(Cl)cc4)CC3)c(Cl)cnc2[nH]1 | binding |  | competition with immobilised ligand |  | 1 µM | remaining binding | 100% |
| Nc1ncc(-c2nc(N3CCOCC3)nc(N3CCOCC3)n2)c(C(F)F)n1 | binding |  | competition with immobilised ligand |  | 10 µM | remaining binding | 91% |
| O=c1[nH]c2ccccc2n1C1CCN(Cc2ccc(-c3[nH]c4cc5ncnc5cc4nc3-c3ccccc3)cc2)CC1 | cell-free assay |  |  |  | 0.5 µM | remaining signal | 102% |
| Cn1cncc1[C@@](O)(COc1ccc(C#N)cc1-c1ccc(OC(F)(F)F)cc1)c1ccc(C#N)cc1 | cell-free assay |  | competition with immobilised ligand |  | 1 µM | remaining binding | 99% |
| CC(C)(C)c1cc(C=C(C#N)C#N)cc(Br)c1O | enzyme activity | inhibitor |  |  | 0.5 µM | remaining activity | 95.2% |
| N#CC1(c2ccccn2)CCN(Cc2cc(C(=O)O)c(=O)n3ccccc23)CC1 | cell-free assay |  | competition with immobilised ligand |  | 1 µM | remaining binding | 100% |
| CCN1CCN(Cc2ccc(NC(=O)c3ccc(C)c(/C=C/c4cnc5[nH]ccc5c4OC)c3)cc2C(F)(F)F)CC1 | target engagement in cells | inhibitor | chemoproteomics | A-375 | 50 nM | inhibition | -14.9% |
